Data reported in ChEMBL document CHEMBL2010644, “Evaluation and discovery of novel synthetic chalcone derivatives as anti-inflammatory agents” (J Med Chem, 2011).
pIC50: −log10 of the molar value. Calls of active or inactive are those of the source. The calls are words filed in the database; no cut-off is given here.

target: T1, MAP kinase p38 (Mus musculus) (UniProt P47811+O08911+Q9WUI1+Q9Z1B7); experiment: Inhibition of LPS-induced p38 phosphorylation in ICR mouse primary peritoneal macrophages at 20 uM incubated for 2 hrs prior to LPS-challenge measured after 1 hr by Western blot analysis; conditions: not given
Procedure, shortened: (§1)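 Cells pretreated 2 h with DMSO or compound (10 μM in the single-concentration set; 2.5, 5.0, 10, 20 μM in the dose series), then LPS 0.5 μg/mL for 1 h. p-ERK, ERK, p-p38 and p38 detected by Western blot with actin loading control; optical density ratio reported. Mean ± SE, three independent experiments.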

| Structure (SMILES) | inhibition |
| --- | --- |
| COc1ccc(C(=O)/C=C/c2c(F)cccc2F)cc1 | Active |
| COc1ccc(C(=O)/C=C/c2ccccc2Cl)cc1 | Active |

system: Peritoneal macrophage cell; experiment: Antiinflammatory activity in ICR mouse primary peritoneal macrophages assessed as downregulation of LPS-induced COX-2 mRNA expression at 10 uM incubated for 2 hrs prior to LPS-challenge measured after 6 hrs by RT-qPCR analysis; assay type: functional, cell-based; conditions: not given
Procedure, shortened: (§2)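 Macrophages pretreated 2 h with compound at 10 μM or vehicle, then LPS 0.5 μg/mL for 6 h. mRNA of TNF-α, IL-6, COX-2, IL-1β and IL-12 quantified by RT-qPCR, normalized to β-actin mRNA and expressed as ratio to DMSO. Mean ± SD of four to seven independent experiments.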

| Structure (SMILES) | Activity |
| --- | --- |
| COc1ccc(C(=O)/C=C/c2c(F)cccc2F)cc1 | inactive |
| COc1ccc(C(=O)/C=C/c2ccccc2Cl)cc1 | Active |

system: Peritoneal macrophage cell; experiment: Antiinflammatory activity in ICR mouse primary peritoneal macrophages assessed as downregulation of high glucose-induced TNFalpha mRNA expression at 10 uM incubated for 2 hrs prior to high glucose-challenge measured after 3 hrs by RT-qPCR analysis; assay type: functional, cell-based; conditions: not given
Procedure, shortened: (§3)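 Peritoneal macrophages (1 × 10^6) pretreated with compound (10 μM) or DMSO for 2 h, then high glucose (25 mM) for 3 h. Low-glucose reference cells kept in RPMI-1640 with 5.5 mM glucose. TNF-α, IL-1β, IL-6 and IL-12 mRNA measured by RT-qPCR on whole-cell RNA. Mean ± SEM, three independent experiments run in duplicate.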

| Structure (SMILES) | Activity |
| --- | --- |
| COc1ccc(C(=O)/C=C/c2c(F)cccc2F)cc1 | Active |
| COc1ccc(C(=O)/C=C/c2ccccc2Cl)cc1 | Active |

organism: Mus musculus; experiment: Inhibition of JNK-induced NfkappaB p65 subunit translocation from cytoplasm to nucleus in LPS-stimulated ICR mouse primary peritoneal macrophages at 10 uM incubated for 2 hrs prior to LPS-challenge measured after 1 hr by fluorescence microscopy; conditions: not given
Procedure, shortened: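 Macrophages pretreated with DMSO or 10 μM compound for 2 h, stimulated with LPS 0.5 μg/mL for 1 h. Stained with anti-p65 and Cy3-conjugated secondary antibody, nuclei with DAPI. Imaged at 200× by fluorescence microscopy with red/blue overlay. Five independent experiments.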

| Structure (SMILES) | inhibition |
| --- | --- |
| COc1ccc(C(=O)/C=C/c2c(F)cccc2F)cc1 | Active |
| COc1ccc(C(=O)/C=C/c2ccccc2Cl)cc1 | Active |

system: Peritoneal macrophage cell; experiment: Antiinflammatory activity in ICR mouse primary peritoneal macrophages assessed as downregulation of LPS-induced TNF-alpha mRNA expression at 10 uM incubated for 2 hrs prior to LPS-challenge measured after 6 hrs by RT-qPCR analysis; assay type: functional, cell-based; conditions: not given; procedure, shortened: as §2

| Structure (SMILES) | Activity |
| --- | --- |
| COc1ccc(C(=O)/C=C/c2c(F)cccc2F)cc1 | Active |
| COc1ccc(C(=O)/C=C/c2ccccc2Cl)cc1 | Active |

target: T1, MAP kinase p38 (Mus musculus); experiment: Inhibition of LPS-induced p38 phosphorylation in ICR mouse primary peritoneal macrophages incubated for 2 hrs prior to LPS-challenge measured after 1 hr by Western blot analysis; conditions: not given; procedure, shortened: as §1

| Structure (SMILES) | inhibition |
| --- | --- |
| COc1ccc(C(=O)/C=C/c2c(F)cccc2F)cc1 | Dose-dependent effect |
| COc1ccc(C(=O)/C=C/c2ccccc2Cl)cc1 | Dose-dependent effect |

system: Peritoneal macrophage cell; experiment: Antiinflammatory activity in ICR mouse primary peritoneal macrophages assessed as downregulation of LPS-induced IL-6 mRNA expression at 10 uM incubated for 2 hrs prior to LPS-challenge measured after 6 hrs by RT-qPCR analysis; assay type: functional, cell-based; conditions: not given; procedure, shortened: as §2

| Structure (SMILES) | Activity |
| --- | --- |
| COc1ccc(C(=O)/C=C/c2c(F)cccc2F)cc1 | Active |
| COc1ccc(C(=O)/C=C/c2ccccc2Cl)cc1 | Active |

organism: Mus musculus; experiment: Inhibition of LPS-induced JNK phosphorylation in ICR mouse primary peritoneal macrophages incubated for 2 hrs prior to LPS-challenge measured after 30 mins by Western blot analysis; conditions: not given
Procedure, shortened: (§4)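 Peritoneal macrophages pretreated with DMSO or compound (2.5, 5, 10 or 20 μM) for 2 h, then LPS 0.5 μg/mL for 30 min. Western blot of 40 μg lysate on 10% SDS-PAGE for IκBα (actin loading control) and p-JNK (JNK control); optical density normalized as percent of control. Mean ± SEM, three independent experiments.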

| Structure (SMILES) | inhibition |
| --- | --- |
| COc1ccc(C(=O)/C=C/c2c(F)cccc2F)cc1 | Dose-dependent effect |
| COc1ccc(C(=O)/C=C/c2ccccc2Cl)cc1 | Dose-dependent effect |

system: Peritoneal macrophage cell; experiment: Antiinflammatory activity in ICR mouse primary peritoneal macrophages assessed as downregulation of high glucose-induced IL1beta mRNA expression at 10 uM incubated for 2 hrs prior to high glucose-challenge measured after 3 hrs by RT-qPCR analysis; assay type: functional, cell-based; conditions: not given; procedure, shortened: as §3

| Structure (SMILES) | Activity |
| --- | --- |
| COc1ccc(C(=O)/C=C/c2c(F)cccc2F)cc1 | Active |
| COc1ccc(C(=O)/C=C/c2ccccc2Cl)cc1 | Active |

organism: Mus musculus; experiment: Inhibition of LPS-induced ERK phosphorylation in ICR mouse primary peritoneal macrophages at 20 uM incubated for 2 hrs prior to LPS-challenge measured after 1 hr by Western blot analysis; conditions: not given; procedure, shortened: as §1

| Structure (SMILES) | inhibition |
| --- | --- |
| COc1ccc(C(=O)/C=C/c2c(F)cccc2F)cc1 | Active |
| COc1ccc(C(=O)/C=C/c2ccccc2Cl)cc1 | Active |

system: Peritoneal macrophage cell; experiment: Antiinflammatory activity in ICR mouse primary peritoneal macrophages assessed as downregulation of high glucose-induced IL6 mRNA expression at 10 uM incubated for 2 hrs prior to high glucose-challenge measured after 3 hrs by RT-qPCR analysis; assay type: functional, cell-based; conditions: not given; procedure, shortened: as §3

| Structure (SMILES) | Activity |
| --- | --- |
| COc1ccc(C(=O)/C=C/c2c(F)cccc2F)cc1 | Active |
| COc1ccc(C(=O)/C=C/c2ccccc2Cl)cc1 | Active |

system: Mus musculus; experiment: Antiinflammatory activity against LPS-induced inflammation in C57BL/6 mouse assessed as survival at 15 mg/kg, iv administered 15 mins prior to LPS-challenge after 7 days relative to vehicle treated control; assay type: functional; conditions: not given
Procedure, shortened: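 Male B6 mice, 18−22 g, acclimatized ≥7 days. Compound at 2 mg/mL in macrogol 15 hydroxystearate solubilizer (5−10% final) with or without MCT (0.5−2% final), 200 μL iv at 15 mg/kg, 15 min before iv LPS 20 mg/kg. Vehicle controls got 10% solubilizer/2% MCT. Survival and body weight recorded every 12 h for 7 days; n = 10 per group.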

| Structure (SMILES) | Activity [%] |
| --- | --- |
| COc1ccc(C(=O)/C=C/c2c(F)cccc2F)cc1 | 80 |
| COc1ccc(C(=O)/C=C/c2ccccc2Cl)cc1 | 70 |

organism: Mus musculus; experiment: Inhibition of LPS-induced ERK phosphorylation in ICR mouse primary peritoneal macrophages incubated for 2 hrs prior to LPS-challenge measured after 1 hr by Western blot analysis; conditions: not given; procedure, shortened: as §1

| Structure (SMILES) | inhibition |
| --- | --- |
| COc1ccc(C(=O)/C=C/c2ccccc2Cl)cc1 | Dose-dependent effect |

target: T1, MAP kinase p38 (Mus musculus); experiment: Inhibition of LPS-induced p38 phosphorylation in ICR mouse primary peritoneal macrophages at 10 uM incubated for 2 hrs prior to LPS-challenge measured after 1 hr by Western blot analysis; conditions: not given; procedure, shortened: as §1

| Structure (SMILES) | inhibition |
| --- | --- |
| COc1ccc(C(=O)/C=C/c2c(F)cccc2F)cc1 | Active |
| COc1ccc(C(=O)/C=C/c2ccccc2Cl)cc1 | Active |

organism: Mus musculus; experiment: Inhibition of JNK-induced IkappaBalpha degradation in LPS-stimulated ICR mouse primary peritoneal macrophages incubated for 2 hrs prior to LPS-challenge measured after 30 mins by Western blot analysis; conditions: not given; procedure, shortened: as §4

| Structure (SMILES) | inhibition |
| --- | --- |
| COc1ccc(C(=O)/C=C/c2c(F)cccc2F)cc1 | Dose-dependent effect |
| COc1ccc(C(=O)/C=C/c2ccccc2Cl)cc1 | Dose-dependent effect |

system: Peritoneal macrophage cell; experiment: Antiinflammatory activity in ICR mouse primary peritoneal macrophages assessed as downregulation of LPS-induced IL-12 mRNA expression at 10 uM incubated for 2 hrs prior to LPS-challenge measured after 6 hrs by RT-qPCR analysis; assay type: functional, cell-based; conditions: not given; procedure, shortened: as §2

| Structure (SMILES) | Activity |
| --- | --- |
| COc1ccc(C(=O)/C=C/c2c(F)cccc2F)cc1 | Active |
| COc1ccc(C(=O)/C=C/c2ccccc2Cl)cc1 | Active |

system: Mus musculus; experiment: Toxicity in C57BL/6 mouse assessed as weight loss at 15 mg/kg, iv up to 60 hrs; assay type: organism-based; parameters: dose 15 mg/kg, route intravenous; conditions: in vivo
Procedure, shortened: (§5)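 Male B6 mice (18−22 g) given compound at 15 mg/kg iv (2 mg/mL in macrogol 15 hydroxystearate 5−10% ± MCT 0.5−2%, 200 μL). LPS 20 mg/kg iv followed 15 min later. Vehicle controls received 10% solubilizer/2% MCT. Body weight recorded every 12 h for 7 days; n = 10 per group.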

| Structure (SMILES) | Activity |
| --- | --- |
| COc1ccc(C(=O)/C=C/c2c(F)cccc2F)cc1 | Toxic |
| COc1ccc(C(=O)/C=C/c2ccccc2Cl)cc1 | Toxic |

system: RAW264.7; experiment: Antiinflammatory activity in mouse RAW264.7 cells assessed as inhibition of LPS-induced IL6 production incubated for 2 hrs prior to LPS-challenge measured after 22 hrs by ELISA; assay type: functional, cell-based; conditions: not given
Procedure, shortened: (§6)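 RAW264.7 cells grown in DMEM with 10% FBS at 37 °C, 5% CO2, plated at 1.2 × 10^6/plate overnight. Compound pretreatment 2 h (screen at 10 μM; dose-response at 2.5, 5.0, 10 μM), then LPS 0.5 μg/mL for 22 h. Medium TNF-α or IL-6 measured by ELISA, normalized to cell protein, expressed as % of LPS control; IC50 derived from dose series.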

| Structure (SMILES) | pIC50 | inhibition |
| --- | --- | --- |
| COc1ccc(C(=O)/C=C/c2c(F)cccc2F)cc1 | 5.26 | Dose-dependent effect |
| COc1ccc(C(=O)/C=C/c2ccccc2Cl)cc1 | 5.09 | Dose-dependent effect |

system: Mus musculus; experiment: Toxicity in C57BL/6 mouse assessed as weight loss at 15 mg/kg, iv after 60 hrs; assay type: organism-based; parameters: dose 15 mg/kg, route intravenous; conditions: in vivo; procedure, shortened: as §5

| Structure (SMILES) | Activity |
| --- | --- |
| COc1ccc(C(=O)/C=C/c2c(F)cccc2F)cc1 | Non-toxic |
| COc1ccc(C(=O)/C=C/c2ccccc2Cl)cc1 | Non-toxic |

system: Peritoneal macrophage cell; experiment: Antiinflammatory activity in ICR mouse primary peritoneal macrophages assessed as downregulation of LPS-induced IL-1beta mRNA expression at 10 uM incubated for 2 hrs prior to LPS-challenge measured after 6 hrs by RT-qPCR analysis; assay type: functional, cell-based; conditions: not given; procedure, shortened: as §2

| Structure (SMILES) | Activity |
| --- | --- |
| COc1ccc(C(=O)/C=C/c2c(F)cccc2F)cc1 | Active |
| COc1ccc(C(=O)/C=C/c2ccccc2Cl)cc1 | Active |

system: RAW264.7; experiment: Antiinflammatory activity in mouse RAW264.7 cells assessed as inhibition of LPS-induced TNFalpha production incubated for 2 hrs prior to LPS-challenge measured after 22 hrs by ELISA; assay type: functional, cell-based; conditions: not given; procedure, shortened: as §6

| Structure (SMILES) | pIC50 | inhibition |
| --- | --- | --- |
| COc1ccc(C(=O)/C=C/c2c(F)cccc2F)cc1 | 5.07 | Dose-dependent effect |
| COc1ccc(C(=O)/C=C/c2ccccc2Cl)cc1 | 5.14 | Dose-dependent effect |

organism: Mus musculus; experiment: Inhibition of LPS-induced ERK phosphorylation in ICR mouse primary peritoneal macrophages at 10 uM incubated for 2 hrs prior to LPS-challenge measured after 1 hr by Western blot analysis; conditions: not given; procedure, shortened: as §1

| Structure (SMILES) | inhibition |
| --- | --- |
| COc1ccc(C(=O)/C=C/c2c(F)cccc2F)cc1 | Active |
| COc1ccc(C(=O)/C=C/c2ccccc2Cl)cc1 | Active |

system: Peritoneal macrophage cell; experiment: Antiinflammatory activity in ICR mouse primary peritoneal macrophages assessed as downregulation of high glucose-induced IL12 mRNA expression at 10 uM incubated for 2 hrs prior to high glucose-challenge measured after 3 hrs by RT-qPCR analysis; assay type: functional, cell-based; conditions: not given; procedure, shortened: as §3

| Structure (SMILES) | Activity |
| --- | --- |
| COc1ccc(C(=O)/C=C/c2c(F)cccc2F)cc1 | Active |
| COc1ccc(C(=O)/C=C/c2ccccc2Cl)cc1 | Active |
